This passage reports Kb, IC50 and Kd results from ChEMBL document CHEMBL1128421, “(Piperidinylalkoxy)chromones: novel antihistamines with additional antagonistic activity against leukotriene D4” (J Med Chem, 1995).

The species entered for assay [1] is Cavia porcellus. Briefly: Compound was evaluated for antihistaminic activity against isolated guinea pig ileum. The class given is functional. In short, it runs like this:
(§1)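 Isolated guinea pig ileum segment (about 2 cm) in an organ bath of Krebs buffer at 37 °C, bubbled with 95% O2–5% CO2. Three cumulative histamine dose-response curves were run first, starting at 10 nM. After washing, the strip was exposed to compound for 30 min and the curve repeated. KB was derived by Cheng–Prusoff. Means ± SD of ≥3 independent experiments.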

The species entered for assay [2] is Cavia porcellus. Briefly: Compound was evaluated for inhibition of contraction in guinea pig ileum induced by leukotriene D4 (LTD4). The class given is functional, organism-based. The essentials: (§2)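 Isolated guinea pig ileum strip in Krebs buffer at 37 °C, continuously bubbled with 95% O2–5% CO2. After washing, the strip was pre-incubated with compound for 30 min before LTD4 challenge. Contraction was induced by LTD4 at 10 nM. The value reported is the antagonist concentration giving 50% of maximal inhibition. Means ± SD of ≥3 independent experiments.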

For assay [3], the species on record is Cavia porcellus. Briefly: Compound was evaluated for antihistaminic activity against isolated guinea pig ileum; Not active. The class given is functional. In short, it runs like this: as §1
The species entered for assay [4] is Cavia porcellus. Briefly: Compound was evaluated for inhibition of [3H]LTD4 binding in guinea pig lung membrane fragments.
Assay [5] has as its target T1, Cysteinyl leukotriene receptor 1 (Cavia porcellus, UniProt Q2NNR5).
T1 sequence (Q2NNR5 whole entry): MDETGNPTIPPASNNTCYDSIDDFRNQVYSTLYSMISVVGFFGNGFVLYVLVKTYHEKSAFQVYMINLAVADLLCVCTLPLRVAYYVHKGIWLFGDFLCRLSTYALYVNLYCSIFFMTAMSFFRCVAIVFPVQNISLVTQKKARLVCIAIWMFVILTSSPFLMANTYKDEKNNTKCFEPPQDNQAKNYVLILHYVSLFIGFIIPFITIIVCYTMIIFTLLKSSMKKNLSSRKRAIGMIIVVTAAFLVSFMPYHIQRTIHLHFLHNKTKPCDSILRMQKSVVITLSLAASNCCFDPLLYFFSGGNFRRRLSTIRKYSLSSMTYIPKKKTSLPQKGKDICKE
Briefly: Dissociation constant was determined against Cysteinyl leukotriene D4 receptor of guinea pig lung membranes using radioligand binding assays. The class given is tissue-based.

Assay [6] concerns the target T2, Histamine H1 receptor (Cavia porcellus, UniProt P31389). Briefly: dissociation constant was determined against H1 receptor of guinea pig lung membranes using radioligand binding assays. It is filed as tissue-based. In short, it runs like this: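 Guinea pig lung membranes were incubated with 0.5 nM [3H]mepyramine and compound at 37 °C in 50 mM Na-K phosphate, pH 7.5. Nonspecific binding was defined with (-)-dimethindene. The reaction was stopped with ice-cold buffer, then filtered on GF/C and counted by scintillation. Radioligand KD was 3.30 nM. KB by Cheng–Prusoff; means of two independent assays in triplicate.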

Assay [7] addresses T2, Histamine H1 receptor. Briefly: Dissociation constant was determined against H1 receptor of guinea pig lung membranes using radioligand binding assays. The class given is tissue-based. The essentials: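 Guinea pig lung membranes were incubated with 0.5 nM [3H]mepyramine and compound at 37 °C in 50 mM Na-K phosphate, pH 7.5. Nonspecific binding was defined with (-)-dimethindene. The reaction was stopped with ice-cold buffer, then filtered on GF/C and counted by scintillation. KB by Cheng–Prusoff; means of two independent assays in triplicate.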

The species named for assay [8] is Cavia porcellus. Briefly: Compound was evaluated for inhibition of contraction in guinea pig ileum induced by leukotriene D4 (LTD4); Not active. It is filed as functional, organism-based. The essentials:
as §2

Each structure is given as a SMILES string. The source made the active and inactive calls. The calls are words filed in the database; no cut-off is given here.

T2 sequence (P31389 whole entry): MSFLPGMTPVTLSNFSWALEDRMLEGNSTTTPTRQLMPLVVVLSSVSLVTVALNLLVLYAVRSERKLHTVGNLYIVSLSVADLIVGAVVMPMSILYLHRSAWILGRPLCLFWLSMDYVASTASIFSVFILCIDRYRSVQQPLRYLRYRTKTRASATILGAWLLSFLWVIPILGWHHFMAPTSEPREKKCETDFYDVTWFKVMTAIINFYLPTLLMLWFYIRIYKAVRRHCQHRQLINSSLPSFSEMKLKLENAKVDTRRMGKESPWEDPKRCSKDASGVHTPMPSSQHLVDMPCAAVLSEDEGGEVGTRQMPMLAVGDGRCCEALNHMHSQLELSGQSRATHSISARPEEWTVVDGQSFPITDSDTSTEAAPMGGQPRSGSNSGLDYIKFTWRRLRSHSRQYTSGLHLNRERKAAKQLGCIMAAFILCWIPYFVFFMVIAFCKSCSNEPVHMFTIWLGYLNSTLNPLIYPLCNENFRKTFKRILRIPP

As a reminder, the IC50 is the concentration at which inhibition is half-maximal. The low end stands for inhibition by little substance, the high end for a need for much substance. Molecule `O=c1cc(C2N=NN=N2)oc2cc(OCCCN3CCC(C(O)(c4ccccc4)c4ccccc4)CC3)ccc12` returned a Kb in the assay filed under Cavia porcellus [1] (Cavia porcellus, Ileum) of 1.7 nM. In the assay filed under Cavia porcellus [2], the IC50 was found to be 56700 nM.

In the assay filed under Cavia porcellus [1] (Cavia porcellus, Ileum), `O=C(O)c1cc(=O)c2ccc(OCCCCN3CCC(OC(c4ccccc4)c4ccccc4)CC3)cc2o1` displayed a Kb of 7.08 nM. For the same molecule, in the assay filed under Cavia porcellus [2], the IC50 stood at 9890 nM.

Regarding `CCCc1c(OCC(O)COc2ccc3c(=O)cc(C(=O)O)oc3c2CCC)ccc(C(C)=O)c1O` (stereo unspecified) [FPL-55712], the Kb result in the assay filed under Cavia porcellus [3] was “inactive”. The molecule also came in with an IC50 in the assay filed under Cavia porcellus [2] of 120 nM.

As to `O=C(O)c1cc(=O)c2ccc(OCCCN3CCC(C(O)(c4ccccc4)c4ccccc4)CC3)cc2o1`, the Kb in the assay listed under Cavia porcellus [1] (Cavia porcellus, Ileum) amounted to 5.25 nM. Besides, in the assay filed under Cavia porcellus [2], the midpoint of inhibition, the IC50, lay at 22800 nM.

`O=C(O)c1cc(=O)c2cc(OCCCN3CCC(C(O)(c4ccccc4)c4ccccc4)CC3)ccc2o1` returned a Kb in the assay filed under Cavia porcellus [1] (Cavia porcellus, Ileum) of 3.8 nM. Besides, the IC50 in the assay filed under Cavia porcellus [2] was more than 100000 nM.

For `Cc1ccc(C(OC2CCN(CCCOc3ccc4c(=O)cc(C(=O)O)oc4c3)CC2)c2ccccc2)cc1` (stereo in doubt; 1i), the Kb in the assay listed under Cavia porcellus [1] came out at 12.3 nM. Besides, the IC50 in the assay filed under Cavia porcellus [4] stood at 16600 nM.

In the assay filed under Cavia porcellus [1] (Cavia porcellus, Ileum), `O=C(O)c1cc(=O)c2ccc(OCCCCCCN3CCC(OC(c4ccccc4)c4ccccc4)CC3)cc2o1` yielded a Kb of 5.13 nM. Also, in the assay filed under Cavia porcellus [2], the IC50 was determined as 48200 nM.

`O=C(O)c1cc(=O)c2ccc(OCCCN3CCC(OC(c4ccccc4)c4ccccc4)CC3)cc2o1` returned a Kb in the assay listed under Cavia porcellus [1] (Cavia porcellus, Ileum) of 9.12 nM. In the assay listed under Cavia porcellus [2], the IC50 stood at 1450 nM.

As usually defined, the Kd is the constant that tells how readily two partners part at equilibrium. A higher Kd goes with weaker binding. Take `O=c1cc(C2N=NN=N2)oc2cc(OCCCN3CCC(=C(c4ccccc4)c4ccccc4)CC3)ccc12`: in the assay filed under Cavia porcellus [1] (Cavia porcellus, Ileum), the Kb was 3.63 nM. For the same molecule, the Kd in assay [5] amounted to 2340 nM; on Histamine H1 receptor [6], 5.89 nM. In the assay listed under Cavia porcellus [2], the IC50 turned out to be 190 nM.

`O=C(O)c1cc(=O)c2ccc(OCCCCCN3CCC(OC(c4ccccc4)c4ccccc4)CC3)cc2o1` displayed a Kb in the assay listed under Cavia porcellus [1] (Cavia porcellus, Ileum) of 17 nM. The IC50 in the assay listed under Cavia porcellus [2] amounted to 18300 nM.

In the assay filed under Cavia porcellus [1] (Cavia porcellus, Ileum), `O=C(O)c1cc(=O)c2cc(OCCCN3CCC(=C(c4ccccc4)c4ccccc4)CC3)ccc2o1` came in with a Kb of 5.75 nM. The values for the Kd (in assay [5]; at Histamine H1 receptor [7]) were 4270 nM and 5.98 nM, respectively. This molecule also had an IC50 in the assay filed under Cavia porcellus [2] of 650 nM.

With `O=C(O)c1cc(=O)c2ccc(OCCCN3CCC(=C(c4ccccc4)c4ccccc4)CC3)cc2o1`, the Kb in the assay filed under Cavia porcellus [1] (Cavia porcellus, Ileum) is 16.2 nM. In addition, in the assay filed under Cavia porcellus [2], the 50% inhibitory concentration (IC50) stood at 20400 nM.

Turning to `Cc1ccc(C(OC2CCN(CCCOc3ccc4c(=O)cc(C(=O)O)oc4c3)CC2)c2ccccc2)cc1` (stereo in doubt; 1j), the Kb in the assay filed under Cavia porcellus [1] is 2.24 nM. Besides, the IC50 in the assay listed under Cavia porcellus [4] is 212000 nM.

Take `CC(C)(C)c1ccc(C(O)CCCN2CCC(C(O)(c3ccccc3)c3ccccc3)CC2)cc1` (stereo unspecified) [TERFENADINE]: the IC50 entry in the assay listed under Cavia porcellus [8] is “Not Active”.
